Screening data (PubChem BioAssay)
FLuc stim CS = affects firefly luciferase, flagging false hits in luciferase stimulation screens | P08659 | ATPlite luciferase biochemical, luminescence, 10 min; 0 = ATP-free wells, 1 = DMSO control | activation factor at 10 µM | 200,000 tested, under 10 active;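 active = luciferase activation factor, scaled between plate controls, of at least 2 with compound at 10 µM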
Target sequence (P08659 whole entry, looked up): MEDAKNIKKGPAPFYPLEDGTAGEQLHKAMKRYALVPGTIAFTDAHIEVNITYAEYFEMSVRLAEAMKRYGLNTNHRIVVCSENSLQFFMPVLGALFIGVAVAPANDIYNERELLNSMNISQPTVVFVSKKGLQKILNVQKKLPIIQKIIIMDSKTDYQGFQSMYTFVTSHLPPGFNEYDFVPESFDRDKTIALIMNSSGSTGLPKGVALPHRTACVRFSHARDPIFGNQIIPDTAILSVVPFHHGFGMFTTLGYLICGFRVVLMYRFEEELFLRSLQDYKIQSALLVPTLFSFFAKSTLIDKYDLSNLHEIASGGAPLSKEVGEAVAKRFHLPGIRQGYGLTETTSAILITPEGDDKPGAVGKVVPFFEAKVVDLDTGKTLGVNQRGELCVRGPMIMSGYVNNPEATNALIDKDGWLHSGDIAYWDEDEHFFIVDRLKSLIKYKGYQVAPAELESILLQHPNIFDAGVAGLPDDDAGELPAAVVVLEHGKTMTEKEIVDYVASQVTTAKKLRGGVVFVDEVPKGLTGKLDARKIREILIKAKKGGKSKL
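Assay system – cell-free luciferase reagent · Medium – PBS-based ATP solution · Dosing – test compounds dosed from 2 mM stocks in 100% DMSO · Timing – 10 min, room temperature · Technique – light output (luminescence) · Measure – luminescence gain marking luciferase activators · Controls – No-ATP low control, compound-free enzyme-plus-ATP high control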
TRAIL sens C8 = sensitizes caspase-8 expressing cells to TRAIL | NB7+C8 cells + TRAIL, ATPlite viability luminescence | inhibition (viability loss, TRAIL sensitization), % at 10 µM | actives 1% (n = 360,000);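 active = compounds causing at least 50% loss of cell viability in the single-dose screen, relative to plate controls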
FLuc inh counter = counter-screen for luciferase assay inhibitors: firefly luciferase inhibition; inhibition, % at 10 µM; ATPLite firefly luciferase biochemical luminescence, 10 min; actives 1.5% (n = 200,000); P08659; AID 1006;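 active = inhibition above about 50% when tested at 10 µM, limit read from the data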
PPC-1+TRAIL kill = compounds killing PPC-1 cancer cells with TRAIL present (potentiator screen, no TRAIL-free arm) | PPC-1 cells + TRAIL, ATPLite viability luminescence | cell killing (% activity), % at 4 µM or 5 µM | actives 0.41% (n = 220,000) | AID 1443;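 active = cell killing above 50% in the first pass at 4 µM, then a duplicate retest at 5 µM averaging 50% or more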;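 also: plate controls were cells with TRAIL plus DMSO for no effect and medium-only wells lacking cells for full effect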
HSP90 inh = blocks HSP90-mediated luciferase refolding in reticulocyte lysate; Rabbit reticulocyte lysate, luciferase refolding luminescence, 3 h; inhibition, % at 5.6 µM; actives 0.91% (n = 290,000); AID 1789;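 active = inhibition above the screen-wide mean plus 3 SD, computed separately per campaign, cut at about 16% in these data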;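 also: 0% = DMSO wells and 100% = 60 µM geldanamycin wells; inhibitors lower the luminescence because luciferase stays unfolded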
Active calls of the source: *; nt = not tested or not shown. In the library only some 2% were active in any assay of this set; here they are far more common.

SMILES	FLuc stim CS	TRAIL sens C8	FLuc inh counter	PPC-1+TRAIL kill	HSP90 inh
N#CC(c1cccnc1)N1CCOCC1 (stereo unspecified)	nt	-16	nt	nt	16*
CN(C)c1ccc(/C=C/C=C2/C(=O)NC(=O)N(c3ccccc3)C2=O)cc1	0.5	26	53*	2	4
BrCC(Br)(Br)Br	nt	13	nt	nt	nt
CCOC(=O)c1cccc(-[n+]2c(-c3ccccc3)cc(-c3ccccc3)cc2-c2ccccc2)c1	nt	58*	nt	nt	nt
C[C@H]1O[C@@H](OC2CC[C@]3(C=O)[C@H]4CC[C@]5(C)[C@@H](C6=CC(=O)OC6)CC[C@]5(O)[C@@H]4CC[C@]3(O)C2)CC2OC(C)(C)OC21 (stereo partly specified)	nt	48*	nt	nt	1
COc1ccc2nc(NC3=NCCN3)sc2c1	0.4	33	57*	14	-1
O=c1[nH]c(=S)[nH]c(O)c1N=Nc1ccc(OC(F)F)cc1	0.4	26	57*	26	0
NS(=O)(=O)c1cccc(N2CCNCC2)c1	1	-4	-4	-10	-4
Cc1ccc2cc(C=C(C#N)C#N)c(Cl)nc2c1	1.1	-1	-5	15	0
C=Cn1ccnc1P(=S)(c1ccc(Cl)cc1)c1nccn1C=C	1	-3	-4	6	-4
CCOC(=O)c1c(N)n(CCCOC(=O)c2ccco2)c2nc3ccccc3nc12	1.1	52*	-8	21	1
N#CC(C#N)=C(N)c1cccnc1	1	-7	-3	2	1
C1=NCCCN2CCCCC12 (stereo unspecified)	nt	-1	nt	nt	nt
COc1ccccc1NP1(=O)OCC(C)([N+](=O)[O-])CO1 (stereo unspecified)	nt	-15	nt	nt	nt
CC12CCC(O)CC1CCC1C2CCC2(C)C(C3=CC(=O)OC3)C(O)CC12O (stereo unspecified)	nt	58*	nt	nt	nt
NC(N)=N/N=C/c1ccc(N(c2ccccc2)c2ccccc2)cc1	nt	69*	nt	nt	4
CC(=O)OC1CC2(O)C3CCC4CC(O)CCC4(C)C3CCC2(C)C1C1=CC(=O)OC1 (stereo unspecified)	nt	66*	nt	nt	nt
Cc1ccc(S(=O)(=O)CC(=O)c2cc(C)c(OC(=O)N(C)C)c(C)c2)cc1	1	-3	-1	2	1
CCn1nc(-c2ccccc2)nc2c(=O)n(C)c(=O)nc1-2	1.1	-4	-5	-2	83*
CCCNC(=O)N1[C@H]2CC[C@@H]1C(C(=O)OC)=C(c1cccc(OC)c1OC)C2	nt	-9	nt	nt	nt
CCOC(=O)CNC(=O)N1Cc2ccc(Br)cc2-n2nncc2C1	nt	5	nt	nt	nt
O=c1[nH]c(=S)[nH]c(O)c1C(c1ccccn1)c1c(O)[nH]c(=S)[nH]c1=O	1.1	-3	-5	8	-1
COc1ccc(-n2nc(C(=O)NCC(=O)N3CCC4(CC3)OCCO4)c3ccccc3c2=O)c(OC)c1	nt	55*	nt	nt	4
CC(=O)OC1CC(OC2C(O)CC(OC3C(O)CC(OC4CCC5(C)C(CCC6C5CCC5(C)C(C7=CC(=O)OC7)C(O)CC65O)C4)OC3C)OC2C)OC(C)C1OC1OC(CO)C(O)C(O)C1O (stereo unspecified)	nt	62*	nt	nt	nt
Cc1ccc(-c2cc(-c3ccc(C)cc3)[n+](-c3ccccc3)c(-c3ccc(C)cc3)c2)cc1	nt	71*	nt	nt	nt
SMILES	FLuc stim CS	TRAIL sens C8	FLuc inh counter	PPC-1+TRAIL kill	HSP90 inh
CC1OC(OC2C=C3CCC4C(CCC5(C)C(c6ccc(=O)oc6)CCC45O)C3(C)CC2)C(O)C(OC2OC(CO)C(O)C(O)C2O)C1O (stereo unspecified)	nt	75*	nt	nt	nt
CNC(=S)N1CC2CC(C1)c1cccc(=O)n1C2 (stereo unspecified)	1.1	4	-6	10	0
Cc1ccc(C[n+]2c(-c3ccc(C)cc3)cc(-c3ccc(C)cc3)cc2-c2ccc(C)cc2)cc1	nt	63*	nt	nt	nt
C=CCn1c(O)c(C(C)=NCc2cc(OC)cc(OC)c2)c(=O)[nH]c1=O	1	82*	-4	28	-2
O=C(Cn1cnc2ccccc2c1=O)NCC(=O)N1CCC2(CC1)OCCO2	1.1	-9	-5	-1	0
C[C@]12CC[C@H](O)C[C@H]1CC[C@@H]1[C@@H]2C[C@@H](O)[C@]2(C)[C@@H](C3=CC(=O)OC3)CC[C@]12O	nt	56*	nt	nt	nt
NS(=O)(=O)c1ccc(N=Nc2c(O)[nH]c(=S)[nH]c2=O)cc1	nt	-2	nt	13	3
Cc1ccc2n1Cc1cnnn1-c1ccccc1-2	nt	0	nt	nt	nt
CCOc1ccc(-n2c(-c3ccoc3)nc3ccccc3c2=O)cc1	1	-12	-2	2	-3
CCCCNC(=O)c1c(N)n(CCCOC)c2nc3ccccc3nc12	1.1	11	-6	23	8
COc1cc2c(cc1OC)C13CCN4CC5=CCOC6CC(=O)N2C1C6C5C3C4 (stereo unspecified) (tested in a mixture with another compound)	nt	3	nt	nt	nt
CCOC(=O)[C@]12Cc3cc(Cl)ccc3[C@H]1N(C1CCCCC1)C(=O)c1cc(OC)ccc12	nt	96*	nt	nt	nt
Cc1cc(/C=C2\C(=O)NC(=O)N(C)C2=O)c(C)n1-c1ccc2c(c1)OCO2	0.4	-3	61*	12	1
CCOC(=O)[C@]12Cc3cc(C)ccc3[C@H]1N(CCC(=O)OC)C(=O)c1ccccc12	nt	42	nt	nt	nt
COC(=O)C1=C(c2ccc(C(C)=O)cc2)C[C@@H]2CC[C@H]1N2C(=O)NC(C)C	nt	10	nt	nt	nt
C=CCn1c(O)c(/C=N/N2CCCCC2)c(=O)[nH]c1=O	nt	-4	nt	4	1
C=C(C=O)CC1CC(O)[C@]2(C)OC3C[C@@H]4OC5C[C@]6(C)O[C@]7(C)CCC8OC9C[C@]%10(C)OC(/C(C)=C\CO)C(O)CC%10OC9CC(C)C8OC7CC6O[C@]5(C)C/C=C\C4OC3CC2O1 (stereo partly specified)	nt	-9	nt	nt	nt
C=CCn1c(O)c(C(CC)=NCc2ccc3c(c2)OCO3)c(=O)[nH]c1=O	nt	11	nt	2	-1
O=C1NC2C(=CC(O)C(O)C2O)c2cc3c(cc21)OCO3 (stereo unspecified)	nt	31	nt	nt	nt
CC12CC[C@H]3[C@@H](CCC4(O)C[C@H](O)CCC34/C=N/NC(=O)Cc3ccccc3)C1(O)CCC2C1=CC(=O)OC1 (stereo partly specified)	nt	9	nt	-2	-2
